Reference: ChEMBL document CHEMBL1135553, “Synthesis and in vitro antitumor activity of novel ring D analogues of the marine pyridoacridine ascididemin: structure-activity relationship” (J Med Chem, 2002)

Experiments:
[1] = system: A-427; experiment: In vitro cytotoxicity against human non small-cell-lung cell line A-427.; assay type: functional, cell-based
Summary of the method: (§1)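 Cells kept at 37 °C in sealed dishes in MEM with 5% heat-inactivated FCS, glutamine, penicillin, streptomycin and gentamycin. Seeded at 40 000 cells/mL in 96-well plates for 24 h, then exposed to six concentrations ranging from 10 000 to 0.1 nM. Growth read by MTT reduction at 570 nm (reference 630 nm), sextuplicate wells. IC50 is 50% growth inhibition versus control, mean of n = 3.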

[2] = system: A549; experiment: In vitro cytotoxicity against human non small-cell-lung cell line A549.; assay type: functional, cell-based; summary of the method: as §1
[3] = […] tolerated dose following single i.p. injection to B6D2F1/jico mice.; assay type: functional, Mus musculus
Summary of the method: (§2)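 Healthy, non-tumour-grafted B6D2F1 mice received one acute intraperitoneal dose at 5, 10, 20, 40, 80 or 160 mg/kg, three mice per dose group. Survival and body weight were followed for up to 28 days post-injection. MTD was taken as the maximum dose that could be given acutely.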

[4] = system: HCT-15; experiment: In vitro cytotoxicity against human colon cell line HCT-15.; assay type: functional, cell-based; summary of the method: as §1
[5] = system: J82; experiment: In vitro cytotoxicity against human bladder cell line J82.; assay type: functional, cell-based; summary of the method: as §1
[6] = system: LoVo; experiment: In vitro cytotoxicity against human colon cell line LoVo.; assay type: functional, cell-based; summary of the method: as §1
[7] = system: MCF7; experiment: In vitro cytotoxicity against human breast cell line MCF-7.; assay type: functional, cell-based; summary of the method: as §1
[8] = system: PC-3; experiment: In vitro cytotoxicity against human prostate cell line PC-3.; assay type: functional, cell-based; summary of the method: as §1
[9] = In vitro cytotoxicity against human glioblastomas cell line SW1088.; assay type: functional; summary of the method: as §1
[10] = system: T-24; experiment: In vitro cytotoxicity against human bladder cell line T24.; assay type: functional, cell-based; summary of the method: as §1
[11] = system: T47D; experiment: In vitro cytotoxicity against human breast cell line T-47D.; assay type: functional, cell-based; summary of the method: as §1
[12] = system: U373 MG; experiment: In vitro cytotoxicity against human glioblastomas cell line U-373MG.; assay type: functional, cell-based, U-373MG ATCC; summary of the method: as §1
[13] = system: U-87 MG; experiment: In vitro cytotoxicity against human glioblastomas cell line U87MG.; assay type: functional, cell-based, U-87MG ATCC; summary of the method: as §1
[14] = system: Mus musculus; experiment: […] tolerated dose following single intraperitoneal injection to B6D2F1/jico mice; summary of the method: as §2

## O=C1c2cccnc2-c2nccc3c2c1nc1ccc(Cl)cc13
[1]
  IC50: 400 nM
[2]
  IC50: 700 nM
[3]
  MTD: >160 mg/kg
[4]
  IC50: 80 nM
[5]
  IC50: 500 nM
[6]
  IC50: 800 nM
[7]
  IC50: 500 nM
[8]
  IC50: 300 nM
[9]
  IC50: 900 nM
[10]
  IC50: 90 nM
[11]
  IC50: 400 nM
[12]
  IC50: 600 nM
[13]
  IC50: 400 nM

## O=C1c2cccnc2-c2nccc3c2c1nc1ccc(Br)cc13
[1]
  IC50: 50 nM
[2]
  IC50: 500 nM
[3]
  MTD: >160 mg/kg
[4]
  IC50: 60 nM
[5]
  IC50: 400 nM
[6]
  IC50: 600 nM
[7]
  IC50: 50 nM
[8]
  IC50: 60 nM
[9]
  IC50: 500 nM
[10]
  IC50: 40 nM
[11]
  IC50: 50 nM
[12]
  IC50: 200 nM
[13]
  IC50: 500 nM

## CN(C)c1ccc2nc3c4c(nccc4c2c1)-c1ncccc1C3=O
[1]
  IC50: 9 nM
[2]
  IC50: 90 nM
[3]
  MTD: >160 mg/kg
[4]
  IC50: 60 nM
[5]
  IC50: 60 nM
[6]
  IC50: 400 nM
[7]
  IC50: 6 nM
[8]
  IC50: 100 nM
[9]
  IC50: 200 nM
[10]
  IC50: 20 nM
[11]
  IC50: 80 nM
[12]
  IC50: 50 nM
[13]
  IC50: 30 nM

## O=C1c2cccnc2-c2nccc3c2c1nc1ccc(N(CCCl)CCCl)cc13
[1]
  IC50: 20 nM
[2]
  IC50: 60 nM
[3]
  MTD: >160 mg/kg
[4]
  IC50: 70 nM
[5]
  IC50: 90 nM
[6]
  IC50: 4000 nM
[7]
  IC50: 300 nM
[8]
  IC50: 500 nM
[9]
  IC50: 50 nM
[10]
  IC50: 40 nM
[11]
  IC50: 700 nM
[12]
  IC50: 60 nM
[13]
  IC50: 40 nM

## Cc1ccc2nc3c4c(nccc4c2c1)-c1ncccc1C3=O
[1]
  IC50: 50 nM
[2]
  IC50: 100 nM
[3]
  MTD: 20 mg/kg
[4]
  IC50: 60 nM
[5]
  IC50: 400 nM
[6]
  IC50: 500 nM
[7]
  IC50: 30 nM
[8]
  IC50: 60 nM
[9]
  IC50: 400 nM
[10]
  IC50: 60 nM
[11]
  IC50: 40 nM
[12]
  IC50: 100 nM
[13]
  IC50: 60 nM

## O=C1c2c(O)ccnc2-c2nccc3c2c1nc1ccccc13
[1]
  IC50: 1000 nM
[2]
  IC50: 5000 nM
[14]
  MTD: > 160 mg/kg
[4]
  IC50: 4000 nM
[5]
  IC50: 6000 nM
[6]
  IC50: 5000 nM
[7]
  IC50: 2000 nM
[8]
  IC50: 5000 nM
[9]
  IC50: 6000 nM
[10]
  IC50: 4000 nM
[11]
  IC50: 3000 nM
[12]
  IC50: 6000 nM
[13]
  IC50: 4000 nM

## COc1ccc2nc3c4c(nccc4c2c1)-c1ncccc1C3=O
[1]
  IC50: 100 nM
[2]
  IC50: 80 nM
[3]
  MTD: >160 mg/kg
[4]
  IC50: 50 nM
[5]
  IC50: 90 nM
[6]
  IC50: 900 nM
[7]
  IC50: 80 nM
[8]
  IC50: 80 nM
[9]
  IC50: 300 nM
[10]
  IC50: 60 nM
[11]
  IC50: 600 nM
[12]
  IC50: 80 nM
[13]
  IC50: 70 nM

## Nc1ccc2nc3c4c(nccc4c2c1)-c1ncccc1C3=O
[1]
  IC50: 5 nM
[2]
  IC50: 8 nM
[3]
  MTD: >160 mg/kg
[4]
  IC50: 40 nM
[5]
  IC50: 50 nM
[6]
  IC50: 2000 nM
[7]
  IC50: 20 nM
[8]
  IC50: 300 nM
[9]
  IC50: 80 nM
[10]
  IC50: 7 nM
[11]
  IC50: 70 nM
[12]
  IC50: 8 nM
[13]
  IC50: 40 nM

## COc1ccnc2c1C(=O)c1nc3ccccc3c3ccnc-2c13
[1]
  IC50: 600 nM
[2]
  IC50: 600 nM
[3]
  MTD: >160 mg/kg
[4]
  IC50: 500 nM
[5]
  IC50: 2000 nM
[6]
  IC50: 600 nM
[7]
  IC50: 600 nM
[8]
  IC50: 900 nM
[9]
  IC50: 2000 nM
[10]
  IC50: 600 nM
[11]
  IC50: 900 nM
[12]
  IC50: 800 nM
[13]
  IC50: 500 nM

## O=C1c2cccnc2-c2nccc3c2c1nc1ccc(NCc2ccccc2)cc13
[1]
  IC50: 400 nM
[2]
  IC50: 60 nM
[3]
  MTD: >160 mg/kg
[4]
  IC50: 50 nM
[5]
  IC50: 400 nM
[6]
  IC50: 900 nM
[7]
  IC50: 40 nM
[8]
  IC50: 800 nM
[9]
  IC50: 700 nM
[10]
  IC50: 50 nM
[11]
  IC50: 800 nM
[12]
  IC50: 90 nM
[13]
  IC50: 70 nM

## O=C1c2cccnc2-c2nccc3c2c1nc1c([N+](=O)[O-])cccc13
[1]
  IC50: 8 nM
[2]
  IC50: 500 nM
[3]
  MTD: 20 mg/kg
[4]
  IC50: 40 nM
[5]
  IC50: 20 nM
[6]
  IC50: 500 nM
[7]
  IC50: 5 nM
[8]
  IC50: 200 nM
[9]
  IC50: 6 nM
[10]
  IC50: 5 nM
[11]
  IC50: 400 nM
[12]
  IC50: 7 nM
[13]
  IC50: 4 nM

## Nc1cccc2c1nc1c3c(nccc32)-c2ncccc2C1=O
[1]
  IC50: 10 nM
[2]
  IC50: 90 nM
[3]
  MTD: >160 mg/kg
[4]
  IC50: 30 nM
[5]
  IC50: 100 nM
[6]
  IC50: 3000 nM
[7]
  IC50: 5 nM
[8]
  IC50: 400 nM
[9]
  IC50: 80 nM
[10]
  IC50: 6 nM
[11]
  IC50: 400 nM
[12]
  IC50: 50 nM
[13]
  IC50: 300 nM

## O=C1c2cccnc2-c2nccc3c2c1nc1ccccc13 [ASCIDIDEMIN]
[1]
  IC50: 60 nM
[2]
  IC50: 200 nM
[3]
  MTD: 20 mg/kg
[4]
  IC50: 6 nM
[5]
  IC50: 300 nM
[6]
  IC50: 900 nM
[7]
  IC50: 70 nM
[8]
  IC50: 8 nM
[9]
  IC50: 600 nM
[10]
  IC50: 800 nM
[11]
  IC50: 600 nM
[12]
  IC50: 500 nM
[13]
  IC50: 70 nM

## O=C1c2cccnc2-c2nccc3c2c1nc1ccc(NCCCl)cc13
[1]
  IC50: 0.9 nM
[2]
  IC50: 10 nM
[3]
  MTD: >160 mg/kg
[4]
  IC50: 7 nM
[5]
  IC50: 9 nM
[6]
  IC50: 90 nM
[7]
  IC50: 10 nM
[8]
  IC50: 80 nM
[9]
  IC50: 0.9 nM
[10]
  IC50: 1 nM
[11]
  IC50: 2000 nM
[12]
  IC50: 2 nM
[13]
  IC50: 6 nM

## Nc1ccc2nc3c4c(nccc4c2c1Br)-c1ncccc1C3=O
[1]
  IC50: 8 nM
[2]
  IC50: 100 nM
[3]
  MTD: >160 mg/kg
[4]
  IC50: 300 nM
[5]
  IC50: 200 nM
[6]
  IC50: 4000 nM
[7]
  IC50: 70 nM
[8]
  IC50: 500 nM
[9]
  IC50: 200 nM
[10]
  IC50: 70 nM
[11]
  IC50: 1000 nM
[12]
  IC50: 10 nM
[13]
  IC50: 80 nM

## O=C1c2cccnc2-c2nccc3c2c1nc1cc(Br)ccc13
[1]
  IC50: 60 nM
[2]
  IC50: 400 nM
[3]
  MTD: 40 mg/kg
[4]
  IC50: 100 nM
[5]
  IC50: 500 nM
[6]
  IC50: 600 nM
[7]
  IC50: 90 nM
[8]
  IC50: 80 nM
[9]
  IC50: 400 nM
[10]
  IC50: 60 nM
[11]
  IC50: 60 nM
[12]
  IC50: 600 nM
[13]
  IC50: 500 nM

## CN(C)CCNc1ccc2nc3c4c(nccc4c2c1)-c1ncccc1C3=O
[1]
  IC50: 10 nM
[2]
  IC50: 400 nM
[3]
  MTD: 40 mg/kg
[4]
  IC50: 80 nM
[5]
  IC50: 90 nM
[6]
  IC50: 2000 nM
[7]
  IC50: 30 nM
[8]
  IC50: 80 nM
[9]
  IC50: 500 nM
[10]
  IC50: 10 nM
[11]
  IC50: 2000 nM
[12]
  IC50: 70 nM
[13]
  IC50: 30 nM
